As usually defined, the inhibition is the percentage by which the read-out fell short of the control. Lower therefore signals a response near the control. As usually defined, the IC50 is the midpoint of a concentration-inhibition curve. A higher IC50 goes with weaker potency in that assay.

In data set [1] the test system is Mus musculus. As to the kind of experiment: Volume of distribution in Balb/C mouse at 5 mg/kg, iv and po. The format is ADME, organism-based. Also on record: dose 5 mg/kg, route oral. To be noted: in vivo. Put shortly: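 Female Balb/C mice given 5 mg/kg po or iv in 10% DMSO/5% Tween 20 in saline. Terminal cardiac-puncture plasma taken at 5, 15, 30 min and 1, 2, 4, 6, 24 h. Methanol precipitation with olomoucine internal standard. Analysis by LC/MS (ESI+ MRM).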

Data set [2] is described as follows: Metabolic stability in CD1 mouse liver microsomes at 10 uM after 30 mins. The format is ADME, Microsome. The procedure, abridged: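 Compound at 10 μM incubated with male CD1 mouse liver microsomes (1 mg/mL protein) plus NADPH 1 mM, UDPGA 2.5 mM and MgCl2 3 mM in 10 mM PBS at 37 °C, for 0 and 30 min. Controls omit cofactors. Percent remaining measured by LC/MS.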
(Microsomes from liver hold many membrane-bound enzymes, among them those of drug oxidation.)

Data set [3] has as its target T1, Aurora kinase A (Homo sapiens) (UniProt O14965).
T1 sequence (whole entry): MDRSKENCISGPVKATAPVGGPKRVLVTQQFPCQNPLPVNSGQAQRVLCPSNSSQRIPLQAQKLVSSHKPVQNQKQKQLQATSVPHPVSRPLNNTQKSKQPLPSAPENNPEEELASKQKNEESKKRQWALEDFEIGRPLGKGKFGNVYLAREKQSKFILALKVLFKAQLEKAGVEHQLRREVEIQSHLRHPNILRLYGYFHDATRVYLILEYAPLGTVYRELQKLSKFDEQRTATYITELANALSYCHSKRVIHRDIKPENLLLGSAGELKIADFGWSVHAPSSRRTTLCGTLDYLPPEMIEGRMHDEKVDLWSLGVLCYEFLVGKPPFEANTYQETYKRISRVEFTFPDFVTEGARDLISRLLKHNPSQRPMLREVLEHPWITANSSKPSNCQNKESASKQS
Conditions: 1 uM.

Data set [4] addresses T2, Aurora kinase A (Homo sapiens, UniProt O14965).
T2 sequence (O14965 whole entry): T1 sequence (whole entry)
As to the kind of experiment: Inhibition of autophosphorylation of N-terminal Myc tagged aurora-A at T288 in human HCT116 cells after 2 hrs. The format is cell-based, HCT-116. The procedure, abridged: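 Cells transfected with Myc-tagged Aurora-A (wild type or T217E, L215R, R220K mutants) and treated with inhibitor concentrations for 2 h. Lysed in LDS buffer; SDS-type PAGE and western blot. Blots probed for P-T288 (Aurora-A autophosphorylation) and phospho-histone H3 S10 (Aurora-B substrate). Blots quantified; IC50 derived; ratio taken as H3 IC50 over T288 IC50.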

The target in data set [5] is Aurora kinase A (Homo sapiens, UniProt O14965, T217E). As to the kind of experiment: Inhibition of autophosphorylation of aurora-A T217E mutant at T288 in human HeLa cells after 2 hrs. Format: cell-based. The procedure, abridged:
(§1)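 Cells transfected with N-terminal Myc-tagged Aurora-A (wild type or T217E, L215R or R220K mutant, made by Quikchange mutagenesis), then exposed to a range of inhibitor concentrations for 2 h. Lysed in LDS sample buffer, sonicated, boiled, run on LDS-PAGE and blotted to nitrocellulose. Probed with anti-P-T288 (Aurora-A autophosphorylation) and anti-P-histone H3 S10 (Aurora-B substrate) antibodies. Blots quantified and IC50 fitted.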

Data set [6] has as its target T3, Aurora kinase B (Homo sapiens, UniProt Q96GD4). As to the kind of experiment: Inhibition of N-terminal Myc tagged aurora-B-mediated histone H3 phosphorylation at S10 in human HCT116 cells after 2 hrs. Format: cell-based, HCT-116. Put shortly:
as §1

A short description of data set [7]: Metabolic stability in human liver microsomes at 10 uM after 30 mins. Format: ADME. Put shortly: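 Mixed-gender pooled human liver microsomes (1 mg/mL) incubated with compound at 10 μM plus NADPH 1 mM, UDPGA 2.5 mM and MgCl2 3 mM in 10 mM PBS at 37 °C, for 0 and 30 min. Cofactor-free controls included. Percent remaining measured by LC/MS.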
Data set [8] addresses T3, Aurora kinase B. As to the kind of experiment: Inhibition of full-length aurora-B (unknown origin) using 5FAMLRRASLG-CONH2 as substrate after 60 mins. The procedure, abridged: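 Full-length Aurora-B/INCENP complex (1 nM) incubated with 1.5 μM 5FAM-LRRASLG-CONH2 peptide and 15 μM ATP in Tris pH 7.4 buffer with NaCl, MgCl2, DTT, Tween 20. Runs 60 min at room temperature, then EDTA stop. Microfluidic mobility-shift readout of percent conversion. Duplicate 8-point curves, 0.25 pM–200 μM final. IC50 by four-parameter logistic fit.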

T3 sequence (Q96GD4 whole entry): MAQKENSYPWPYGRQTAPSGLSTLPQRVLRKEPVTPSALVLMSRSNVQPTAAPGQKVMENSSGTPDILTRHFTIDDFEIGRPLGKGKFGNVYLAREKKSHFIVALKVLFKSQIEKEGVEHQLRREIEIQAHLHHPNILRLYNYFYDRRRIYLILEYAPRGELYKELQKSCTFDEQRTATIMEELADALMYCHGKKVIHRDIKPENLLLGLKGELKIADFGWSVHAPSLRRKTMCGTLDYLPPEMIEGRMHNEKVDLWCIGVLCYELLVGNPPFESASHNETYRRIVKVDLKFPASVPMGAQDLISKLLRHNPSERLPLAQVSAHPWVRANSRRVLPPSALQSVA
Sequence of Aurora kinase A (Homo sapiens, UniProt O14965, T217E) (O14965 whole entry I57V/T217E): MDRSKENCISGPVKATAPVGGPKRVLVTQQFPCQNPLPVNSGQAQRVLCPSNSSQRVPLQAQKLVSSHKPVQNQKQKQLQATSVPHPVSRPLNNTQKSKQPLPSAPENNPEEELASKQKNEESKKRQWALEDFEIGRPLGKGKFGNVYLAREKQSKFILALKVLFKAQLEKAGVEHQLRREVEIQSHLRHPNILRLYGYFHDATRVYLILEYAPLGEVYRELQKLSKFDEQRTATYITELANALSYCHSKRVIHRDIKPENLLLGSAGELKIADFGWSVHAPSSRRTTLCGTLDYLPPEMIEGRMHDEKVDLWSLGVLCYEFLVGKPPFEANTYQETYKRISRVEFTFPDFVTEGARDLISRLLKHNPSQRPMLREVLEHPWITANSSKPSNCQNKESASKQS

In the case of `Cc1nn(C)cc1-c1nc2c(Oc3ccc(C(=O)Nc4ccccc4)cc3)c(Cl)cnc2[nH]1`, in data set [1], the Vd is 1.8 L/kg. Moreover, the metabolized at 0.5 h, 10 µM in data set [2] came to 22%; in data set [7], 9%. Besides, in data set [3], the inhibition was > 80%. For the same compound, the IC50 in data set [4] turned out to be 65 nM; in data set [5], 4.11 µM; in data set [6] it was 24.6 µM; in data set [8], 12.7 µM.

Source of the values: ChEMBL document CHEMBL3085696, “Aurora isoform selectivity: design and synthesis of imidazo[4,5-b]pyridine derivatives as highly selective inhibitors of Aurora-A kinase in cells” (J Med Chem, 2013).
